Source: ChEMBL document CHEMBL4251593, “Nontoxic combretafuranone analogues with high in vitro antibacterial activity” (Eur J Med Chem, 2018)
In brackets after ≈: the same amount, converted by molar mass.

How the values were obtained:
TERT-RPE1 [1] = experiment: Cytotoxicity against human RPE1 cells assessed as reduction in cell viability after 48 hrs by ATPlite-based luminescent assay; conditions: RPE-1, 48 h
Summary of the method: (§1)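 Cells were grown […] with 10% FBS, glutamax, NEAA and pen/strep at 37 °C, 5% CO2. Media were DMEM for RPE-1, HepG2 and BJ (BJ plus 10 ng/ml bFGF), F-12K for PC3, and IMDM for K562/HL-60. Cells were seeded at 500 per well and dosed from DMSO at 12 concentrations, 40 µM to 1 nM, in triplicate. After 48 h, intracellular ATP was read by luminescence. ED50 was obtained by variable-slope nonlinear regression.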

BJ = experiment: Cytotoxicity against human BJ cells assessed as reduction in cell viability after 48 hrs by ATPlite-based luminescent assay; summary of the method: as §1
K562 [2] = experiment: Cytotoxicity against human K562 cells assessed as reduction in cell viability after 48 hrs by ATPlite-based luminescent assay; conditions: K562, 48 h; summary of the method: as §1
HL-60 [3] = experiment: Cytotoxicity against human HL60 cells assessed as reduction in cell viability after 48 hrs by ATPlite-based luminescent assay; conditions: HL-60, 48 h; summary of the method: as §1
PC-3 [4] = experiment: Cytotoxicity against human PC3 cells assessed as reduction in cell viability after 48 hrs by ATPlite-based luminescent assay; conditions: PC-3, 48 h; summary of the method: as §1
MCF7 = experiment: Cytotoxicity against human MCF7 cells assessed as reduction in cell viability after 48 hrs by ATPlite-based luminescent assay; conditions: MCF7, 48 h
HepG2 [5] = experiment: Cytotoxicity against human HepG2 cells assessed as reduction in cell viability after 48 hrs by ATPlite-based luminescent assay; conditions: HepG2, 48 h; summary of the method: as §1
TERT-RPE1 [6] = experiment: Induction of apoptosis in human RPE1 cells assessed as caspase 3/7 activity after 24 hrs by caspase-glo luminescent assay; format: cell-based; conditions: RPE-1, 24 h
Summary of the method: (§2)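 Cells were seeded at 500 per well in their growth media and exposed to 12 concentrations from 40 µM to 1 nM, delivered from DMSO, in triplicate. After 24 h, caspase-3/7 activity was read by Caspase-Glo luminescence. Data were normalized and ED50 was fitted by variable-slope nonlinear regression.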

K562 [7] = experiment: Induction of apoptosis in human K562 cells assessed as caspase 3/7 activity after 24 hrs by caspase-glo luminescent assay; format: cell-based; conditions: K562, 24 h; summary of the method: as §2
HL-60 [8] = experiment: Induction of apoptosis in human HL60 cells assessed as caspase 3/7 activity after 24 hrs by caspase-glo luminescent assay; format: cell-based; conditions: HL-60, 24 h; summary of the method: as §2
PC-3 [9] = experiment: Induction of apoptosis in human PC3 cells assessed as caspase 3/7 activity after 24 hrs by caspase-glo luminescent assay; format: cell-based; conditions: PC-3, 24 h; summary of the method: as §2
HepG2 [10] = experiment: Induction of apoptosis in human HepG2 cells assessed as caspase 3/7 activity after 24 hrs by caspase-glo luminescent assay; format: cell-based; conditions: HepG2, 24 h; summary of the method: as §2
Staphylococcus aureus [11] = experiment: Antibacterial activity against Staphylococcus aureus ATCC 6538 after 24 hrs by microdilution assay; format: functional; conditions: ATCC 6538, 24 h
Staphylococcus aureus [12] = experiment: Antibacterial activity against methicillin-resistant Staphylococcus aureus HK5996/08 clinical isolate after 24 hrs by microdilution assay; format: functional; conditions: HK5996/08, 24 h
[13] = test system: Staphylococcus epidermidis; experiment: Antibacterial activity against Staphylococcus epidermidis HK6966/08 clinical isolate after 24 hrs by microdilution assay; format: functional; conditions: HK6966/08, 24 h
Enterococcus sp. [14] = experiment: Antibacterial activity against Enterococcus sp. HK14365/08 clinical isolate after 24 hrs by microdilution assay; format: functional; conditions: HK14365/08, 24 h
Escherichia coli [15] = experiment: Antibacterial activity against Escherichia coli ATCC 8739 after 24 hrs by microdilution assay; format: functional; conditions: ATCC 8739, 24 h
Summary of the method: (§3)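 Broth microdilution in Mueller-Hinton medium buffered to pH 7.4 (±0.2), with DMSO as diluent at no more than 2% final. Compounds were tested as 2-fold serial dilutions from 2000 to 0.488 µmol/l. The inoculum was 0.5 McFarland (1.5×10^8 cfu/ml). Plates were held at 37 °C and read visually at 24 and 48 h. MIC was taken as 95% growth inhibition versus control, determined twice in duplicate.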

Klebsiella pneumoniae [16] = experiment: Antibacterial activity against Klebsiella pneumoniae HK11750/08 clinical isolate after 24 hrs by microdilution assay; format: functional; conditions: HK11750/08, 24 h
Klebsiella pneumoniae [17] = experiment: Antibacterial activity against Klebsiella pneumoniae HK14368/08 clinical isolate after 24 hrs by microdilution assay; format: functional; conditions: HK14368/08, 24 h
Pseudomonas aeruginosa [18] = experiment: Antibacterial activity against Pseudomonas aeruginosa ATCC 9027 after 24 hrs by microdilution assay; format: functional; conditions: ATCC 9027, 24 h; summary of the method: as §3
Staphylococcus aureus [19] = experiment: Antibacterial activity against Staphylococcus aureus ATCC 6538 after 48 hrs by microdilution assay; format: functional; conditions: ATCC 6538, 48 h
Staphylococcus aureus [20] = experiment: Antibacterial activity against methicillin-resistant Staphylococcus aureus HK5996/08 clinical isolate after 48 hrs by microdilution assay; format: functional; conditions: HK5996/08, 48 h
[21] = test system: Staphylococcus epidermidis; experiment: Antibacterial activity against Staphylococcus epidermidis HK6966/08 clinical isolate after 48 hrs by microdilution assay; format: functional; conditions: HK6966/08, 48 h
Enterococcus sp. [22] = experiment: Antibacterial activity against Enterococcus sp. HK14365/08 clinical isolate after 48 hrs by microdilution assay; format: functional; conditions: HK14365/08, 48 h
Escherichia coli [23] = experiment: Antibacterial activity against Escherichia coli ATCC 8739 after 48 hrs by microdilution assay; format: functional; conditions: ATCC 8739, 48 h; summary of the method: as §3
Klebsiella pneumoniae [24] = experiment: Antibacterial activity against Klebsiella pneumoniae HK11750/08 clinical isolate after 48 hrs by microdilution assay; format: functional; conditions: HK11750/08, 48 h
Klebsiella pneumoniae [25] = experiment: Antibacterial activity against Klebsiella pneumoniae HK14368/08 clinical isolate after 48 hrs by microdilution assay; format: functional; conditions: HK14368/08, 48 h
Pseudomonas aeruginosa [26] = experiment: Antibacterial activity against Pseudomonas aeruginosa ATCC 9027 after 48 hrs by microdilution assay; format: functional; conditions: ATCC 9027, 48 h; summary of the method: as §3

Row | SMILES | IC50 (TERT-RPE1 [1]) [µM] | IC50 (BJ) [µM] | IC50 (K562 [2]) [µM] | IC50 (HL-60 [3]) [µM] | IC50 (PC-3 [4]) [µM] | IC50 (MCF7) [µM] | IC50 (HepG2 [5]) [µM] | IC50 (TERT-RPE1 [6]) [µM] | IC50 (K562 [7]) [µM] | IC50 (HL-60 [8]) [µM] | IC50 (PC-3 [9]) [µM] | IC50 (HepG2 [10]) [µM] | MIC95 (Staphylococcus aureus [11]) [µM] | MIC95 (Staphylococcus aureus [12]) [µM] | MIC95 [13] [µM] | MIC95 (Enterococcus sp. [14]) [µM] | MIC95 (Escherichia coli [15]) [µM] | MIC95 (Klebsiella pneumoniae [16]) [µM] | MIC95 (Klebsiella pneumoniae [17]) [µM] | MIC95 (Pseudomonas aeruginosa [18]) [µM] | further results
1 | CC(=O)OCC1(COC(C)=O)OC(=O)C(c2ccc(Br)cc2)=C1c1ccc(C)cc1 | > 40 | > 40 | > 40 | > 40 | > 40 | > 40 | > 40 | > 40 | > 40 | > 40 | > 40 | > 40 | > 125 | > 125 | > 125 | > 125 | > 125 | > 125 | > 125 | > 125 | MIC95 (Staphylococcus aureus [19]): > 125 µM; MIC95 (Staphylococcus aureus [20]): > 125 µM; MIC95 [21]: > 125 µM; MIC95 (Enterococcus sp. [22]): > 125 µM; MIC95 (Escherichia coli [23]): > 125 µM; MIC95 (Klebsiella pneumoniae [24]): > 125 µM; MIC95 (Klebsiella pneumoniae [25]): > 125 µM; MIC95 (Pseudomonas aeruginosa [26]): > 125 µM
2 | Cc1ccc(C2=C(c3ccc(F)cc3)C(=O)OC2)cc1 | > 40 | > 40 | 4 | 9.34 | > 40 | > 40 | > 40 | > 40 | 3.23 | 7.53 | > 40 | > 40 | 125 (≈ 33.5 µg/mL) | > 500 | 125 (≈ 33.5 µg/mL) | > 500 | > 500 | > 500 | > 500 | > 500 | MIC95 (Staphylococcus aureus [19]): 125 µM (≈ 33.5 µg/mL); MIC95 (Staphylococcus aureus [20]): > 500 µM; MIC95 [21]: 125 µM (≈ 33.5 µg/mL); MIC95 (Enterococcus sp. [22]): > 500 µM; MIC95 (Escherichia coli [23]): > 500 µM; MIC95 (Klebsiella pneumoniae [24]): > 500 µM; MIC95 (Klebsiella pneumoniae [25]): > 500 µM; MIC95 (Pseudomonas aeruginosa [26]): > 500 µM
3 | COc1ccc(C2=C(c3ccc(OC)c(OC)c3)C(CO)OC2=O)cc1 (configuration not stated) | > 40 | > 40 | > 40 | > 40 | > 40 | > 40 | > 40 | > 40 | > 40 | > 40 | > 40 | > 40 | 125 (≈ 44.5 µg/mL) | 125 (≈ 44.5 µg/mL) | 62.5 (≈ 22.3 µg/mL) | > 125 | > 125 | > 125 | > 125 | > 125 | MIC95 (Staphylococcus aureus [19]): 125 µM (≈ 44.5 µg/mL); MIC95 (Staphylococcus aureus [20]): 125 µM (≈ 44.5 µg/mL); MIC95 [21]: 62.5 µM (≈ 22.3 µg/mL); MIC95 (Enterococcus sp. [22]): > 125 µM; MIC95 (Escherichia coli [23]): > 125 µM; MIC95 (Klebsiella pneumoniae [24]): > 125 µM; MIC95 (Klebsiella pneumoniae [25]): > 125 µM; MIC95 (Pseudomonas aeruginosa [26]): > 125 µM
4 | COc1ccc(C2=C(c3ccc(OC)c(OC)c3)COC2=O)cc1 | > 40 | > 40 | > 40 | > 40 | 15.9 | > 40 | > 40 | > 40 | > 40 | > 40 | > 40 | > 40 | > 125 | > 125 | > 125 | > 125 | > 125 | > 125 | > 125 | > 125 | MIC95 (Staphylococcus aureus [19]): > 125 µM; MIC95 (Staphylococcus aureus [20]): > 125 µM; MIC95 [21]: > 125 µM; MIC95 (Enterococcus sp. [22]): > 125 µM; MIC95 (Escherichia coli [23]): > 125 µM; MIC95 (Klebsiella pneumoniae [24]): > 125 µM; MIC95 (Klebsiella pneumoniae [25]): > 125 µM; MIC95 (Pseudomonas aeruginosa [26]): > 125 µM
